The text below walks through data of ChEMBL document CHEMBL1132328, “4-Hydroxy-1-[2-(4-hydroxyphenoxy)ethyl]-4-(4-methylbenzyl)piperidine: a novel, potent, and selective NR1/2B NMDA receptor antagonist” (J Med Chem, 1999).

Test [1] deals with T1, Adrenergic receptor alpha-1 (Rattus norvegicus, UniProt P15823+P23944+P43140).
T1 sequence (P15823 whole entry): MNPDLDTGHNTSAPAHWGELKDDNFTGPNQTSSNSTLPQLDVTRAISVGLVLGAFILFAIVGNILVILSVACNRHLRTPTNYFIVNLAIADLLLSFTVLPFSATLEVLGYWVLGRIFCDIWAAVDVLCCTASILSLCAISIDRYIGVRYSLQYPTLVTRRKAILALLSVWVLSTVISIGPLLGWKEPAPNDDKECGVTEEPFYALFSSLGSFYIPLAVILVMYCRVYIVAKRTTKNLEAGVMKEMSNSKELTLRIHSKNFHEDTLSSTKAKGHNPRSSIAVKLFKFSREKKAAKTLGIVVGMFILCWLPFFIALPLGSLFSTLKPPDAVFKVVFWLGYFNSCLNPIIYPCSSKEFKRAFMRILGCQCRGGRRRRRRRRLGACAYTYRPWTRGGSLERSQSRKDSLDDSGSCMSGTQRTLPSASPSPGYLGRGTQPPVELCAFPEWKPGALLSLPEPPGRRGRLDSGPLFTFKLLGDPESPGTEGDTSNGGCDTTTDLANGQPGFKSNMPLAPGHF
T1 sequence (P23944 whole entry): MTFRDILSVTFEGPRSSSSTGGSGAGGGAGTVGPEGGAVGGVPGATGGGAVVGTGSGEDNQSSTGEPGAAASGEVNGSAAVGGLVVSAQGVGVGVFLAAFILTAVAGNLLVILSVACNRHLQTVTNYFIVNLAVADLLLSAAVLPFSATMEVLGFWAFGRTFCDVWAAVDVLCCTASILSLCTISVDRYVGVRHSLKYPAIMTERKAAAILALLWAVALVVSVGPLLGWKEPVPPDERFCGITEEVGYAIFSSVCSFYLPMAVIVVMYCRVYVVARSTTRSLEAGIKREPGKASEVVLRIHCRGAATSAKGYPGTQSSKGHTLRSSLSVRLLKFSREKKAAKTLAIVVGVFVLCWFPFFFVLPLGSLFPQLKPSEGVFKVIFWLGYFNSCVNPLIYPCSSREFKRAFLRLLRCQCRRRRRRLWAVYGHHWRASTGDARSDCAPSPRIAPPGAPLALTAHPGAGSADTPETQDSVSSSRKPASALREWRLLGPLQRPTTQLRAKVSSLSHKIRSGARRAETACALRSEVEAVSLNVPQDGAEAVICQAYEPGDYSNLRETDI
T1 sequence (P43140 whole entry): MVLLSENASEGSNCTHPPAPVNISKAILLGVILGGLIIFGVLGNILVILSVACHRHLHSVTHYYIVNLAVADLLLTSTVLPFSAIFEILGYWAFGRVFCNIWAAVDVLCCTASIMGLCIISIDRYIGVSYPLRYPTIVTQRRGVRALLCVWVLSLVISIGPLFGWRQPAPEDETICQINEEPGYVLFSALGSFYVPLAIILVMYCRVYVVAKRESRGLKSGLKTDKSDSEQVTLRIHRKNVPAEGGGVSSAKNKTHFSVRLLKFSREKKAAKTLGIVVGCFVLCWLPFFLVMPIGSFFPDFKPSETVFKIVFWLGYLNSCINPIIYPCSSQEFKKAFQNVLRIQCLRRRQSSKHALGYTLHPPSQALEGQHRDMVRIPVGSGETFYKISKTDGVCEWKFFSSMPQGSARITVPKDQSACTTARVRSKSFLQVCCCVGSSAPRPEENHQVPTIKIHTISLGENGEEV
The experiment in a line: Affinity for alpha-1 adrenergic receptor in rat was determined by [3H]- prazosin binding assay. Put shortly:
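Rat cortex membranes (sucrose/Tris homogenate, washed three times in 140 mM NaCl/5 mM MgCl2/50 mM Tris-HCl pH 7.4) incubated with 0.8 nM [3H]prazosin for 60 min at room temperature. Test compounds at nine concentrations in duplicate, 1% DMSO final. Nonspecific binding defined with phentolamine. Reaction stopped by filtration through GF/B filters, then scintillation counting. IC50 from a sigmoidal fit.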

The next test is filed under the species Mus musculus. The experiment in a line: ED50 value was calculated by mouse electric shock assay (MES). It is filed as functional. Put shortly:
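Anticonvulsant testing in mice by maximal electroshock. Compounds dissolved in 0.05 M Tris and given iv. Seizure protection tested at peak activity, 2 min after dosing.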

The next test deals with Rattus. The experiment in a line: Inhibition of voltage -gated K+ currents was measured by whole cell voltage clamp recordings from dissociated rat superior cervical ganglion neurons at 10 uM. It is filed as functional. Put shortly: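 SCG neurons from 1–4-day-old rat pups, recorded 24–48 h after plating. Whole-cell clamp held at -60 mV; 30-ms steps to +50 mV. Bath solution Hepes/glucose pH 7.4; pipette solution KCl/K-aspartate/EGTA pH 7.3. Compound diluted from 10 mM DMSO stock and applied by local perfusion after control responses. Result given as percent inhibition of sustained K+ current.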

Test [2] has as its target Glutamate NMDA receptor; Grin1/Grin2a (Rattus norvegicus, UniProt P35439+Q00959). The experiment in a line: In vitro inhibitory concentration against NMDA responses at cloned NR1A/2A receptors expressed in Xenopus oocytes. The format is functional, cell-based, Oocyte.
For test [3], the target named is Glutamate NMDA receptor; Grin1/Grin2b (Rattus norvegicus, UniProt P35439+Q00960). Briefly: In vitro inhibitory concentration against NMDA responses at NR1A/2B receptors expressed in Xenopus oocytes. It is filed as functional, cell-based, Oocyte. An outline of the steps:
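Two-electrode voltage clamp of oocytes expressing cloned NR1A/2B, held at -70 mV in Ca2+-free Ringer (BaCl2 1.8 mM, Hepes 5 mM, pH 7.4). Drugs in DMSO (0.1–1% final) applied by bath perfusion. IC50 from partial 3–5-point concentration-inhibition curves fitted with residual minimum fixed at 0.15. Mean ± SE.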

The target of test [4] is Glutamate NMDA receptor; Grin1/Grin2c (Rattus norvegicus, UniProt P35439+Q00961). Briefly: In vitro inhibitory concentration against NMDA responses at NR1A/2C receptors expressed in Xenopus oocytes. It is filed as functional, cell-based, Oocyte.
Chain of Glutamate NMDA receptor; Grin1/Grin2c (Q00961 whole entry, other chains not shown): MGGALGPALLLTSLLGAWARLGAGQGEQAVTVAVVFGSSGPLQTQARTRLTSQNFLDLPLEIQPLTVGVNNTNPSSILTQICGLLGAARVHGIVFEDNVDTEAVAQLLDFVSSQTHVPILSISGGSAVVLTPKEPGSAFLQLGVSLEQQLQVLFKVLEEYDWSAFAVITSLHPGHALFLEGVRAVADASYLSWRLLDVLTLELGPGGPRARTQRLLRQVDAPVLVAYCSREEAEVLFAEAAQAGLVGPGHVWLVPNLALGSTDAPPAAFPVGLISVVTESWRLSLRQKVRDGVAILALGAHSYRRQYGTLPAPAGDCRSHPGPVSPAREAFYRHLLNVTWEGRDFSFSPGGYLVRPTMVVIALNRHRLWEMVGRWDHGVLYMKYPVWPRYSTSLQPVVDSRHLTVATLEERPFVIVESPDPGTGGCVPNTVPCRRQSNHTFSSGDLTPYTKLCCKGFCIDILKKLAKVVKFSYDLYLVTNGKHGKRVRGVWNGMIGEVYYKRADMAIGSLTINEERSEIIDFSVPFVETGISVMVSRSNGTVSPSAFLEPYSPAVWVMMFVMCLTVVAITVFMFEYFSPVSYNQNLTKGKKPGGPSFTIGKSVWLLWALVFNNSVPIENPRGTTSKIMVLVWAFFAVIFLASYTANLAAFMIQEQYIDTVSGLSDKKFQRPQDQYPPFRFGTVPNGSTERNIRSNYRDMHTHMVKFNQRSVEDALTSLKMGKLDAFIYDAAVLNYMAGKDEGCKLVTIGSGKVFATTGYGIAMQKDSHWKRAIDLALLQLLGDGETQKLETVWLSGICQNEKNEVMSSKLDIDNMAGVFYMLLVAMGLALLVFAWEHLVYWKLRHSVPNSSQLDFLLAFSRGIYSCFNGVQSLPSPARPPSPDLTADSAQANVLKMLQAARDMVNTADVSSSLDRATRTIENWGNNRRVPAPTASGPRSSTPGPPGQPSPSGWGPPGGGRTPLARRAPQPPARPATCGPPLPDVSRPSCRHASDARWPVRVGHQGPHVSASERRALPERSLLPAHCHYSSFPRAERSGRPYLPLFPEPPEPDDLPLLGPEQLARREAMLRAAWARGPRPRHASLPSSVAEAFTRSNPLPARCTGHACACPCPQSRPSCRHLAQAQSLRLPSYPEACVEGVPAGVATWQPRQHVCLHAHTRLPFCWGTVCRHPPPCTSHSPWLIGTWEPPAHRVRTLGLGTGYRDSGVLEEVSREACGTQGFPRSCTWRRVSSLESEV

Chain of Glutamate NMDA receptor; Grin1/Grin2b (Q00960 whole entry, other chains not shown, the tested form may be a part): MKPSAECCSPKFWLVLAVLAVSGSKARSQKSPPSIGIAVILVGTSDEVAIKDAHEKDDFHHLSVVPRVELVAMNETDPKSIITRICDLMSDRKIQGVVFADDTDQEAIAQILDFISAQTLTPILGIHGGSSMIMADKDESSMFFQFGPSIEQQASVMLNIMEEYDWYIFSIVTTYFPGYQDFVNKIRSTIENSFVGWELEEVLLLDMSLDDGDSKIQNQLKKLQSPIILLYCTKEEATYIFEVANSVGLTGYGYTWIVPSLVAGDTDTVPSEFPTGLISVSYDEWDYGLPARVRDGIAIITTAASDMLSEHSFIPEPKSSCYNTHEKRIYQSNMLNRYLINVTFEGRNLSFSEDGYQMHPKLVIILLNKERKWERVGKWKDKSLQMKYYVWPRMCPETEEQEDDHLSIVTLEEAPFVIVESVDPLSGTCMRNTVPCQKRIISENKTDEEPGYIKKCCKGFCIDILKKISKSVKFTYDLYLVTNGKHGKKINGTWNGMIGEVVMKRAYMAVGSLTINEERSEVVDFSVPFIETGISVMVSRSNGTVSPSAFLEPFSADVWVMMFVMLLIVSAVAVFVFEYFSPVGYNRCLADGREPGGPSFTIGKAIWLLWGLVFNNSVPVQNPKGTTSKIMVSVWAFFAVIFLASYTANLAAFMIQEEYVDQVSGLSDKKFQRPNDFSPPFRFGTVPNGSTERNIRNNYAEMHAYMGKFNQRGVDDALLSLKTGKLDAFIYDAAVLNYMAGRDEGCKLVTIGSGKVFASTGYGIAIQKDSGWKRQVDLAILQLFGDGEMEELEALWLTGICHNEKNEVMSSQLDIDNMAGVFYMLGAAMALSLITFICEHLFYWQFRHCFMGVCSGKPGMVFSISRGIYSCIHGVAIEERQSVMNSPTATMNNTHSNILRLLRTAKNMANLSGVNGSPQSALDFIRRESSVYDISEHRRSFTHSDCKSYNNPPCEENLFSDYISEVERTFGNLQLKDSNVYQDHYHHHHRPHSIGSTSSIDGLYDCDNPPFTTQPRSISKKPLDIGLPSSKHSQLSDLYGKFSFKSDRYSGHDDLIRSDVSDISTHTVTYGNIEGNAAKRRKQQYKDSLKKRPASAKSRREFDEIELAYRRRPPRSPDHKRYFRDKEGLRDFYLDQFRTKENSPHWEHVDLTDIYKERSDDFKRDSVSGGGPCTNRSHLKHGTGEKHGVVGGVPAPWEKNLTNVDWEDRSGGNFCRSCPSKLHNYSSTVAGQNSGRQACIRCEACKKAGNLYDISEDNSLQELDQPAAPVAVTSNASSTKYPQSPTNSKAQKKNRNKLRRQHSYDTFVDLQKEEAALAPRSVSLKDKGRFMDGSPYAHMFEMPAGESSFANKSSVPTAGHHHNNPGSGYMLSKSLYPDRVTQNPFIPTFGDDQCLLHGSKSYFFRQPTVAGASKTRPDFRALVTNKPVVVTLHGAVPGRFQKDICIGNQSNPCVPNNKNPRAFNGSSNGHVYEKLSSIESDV
Chain of Glutamate NMDA receptor; Grin1/Grin2a (Q00959 whole entry, other chains not shown): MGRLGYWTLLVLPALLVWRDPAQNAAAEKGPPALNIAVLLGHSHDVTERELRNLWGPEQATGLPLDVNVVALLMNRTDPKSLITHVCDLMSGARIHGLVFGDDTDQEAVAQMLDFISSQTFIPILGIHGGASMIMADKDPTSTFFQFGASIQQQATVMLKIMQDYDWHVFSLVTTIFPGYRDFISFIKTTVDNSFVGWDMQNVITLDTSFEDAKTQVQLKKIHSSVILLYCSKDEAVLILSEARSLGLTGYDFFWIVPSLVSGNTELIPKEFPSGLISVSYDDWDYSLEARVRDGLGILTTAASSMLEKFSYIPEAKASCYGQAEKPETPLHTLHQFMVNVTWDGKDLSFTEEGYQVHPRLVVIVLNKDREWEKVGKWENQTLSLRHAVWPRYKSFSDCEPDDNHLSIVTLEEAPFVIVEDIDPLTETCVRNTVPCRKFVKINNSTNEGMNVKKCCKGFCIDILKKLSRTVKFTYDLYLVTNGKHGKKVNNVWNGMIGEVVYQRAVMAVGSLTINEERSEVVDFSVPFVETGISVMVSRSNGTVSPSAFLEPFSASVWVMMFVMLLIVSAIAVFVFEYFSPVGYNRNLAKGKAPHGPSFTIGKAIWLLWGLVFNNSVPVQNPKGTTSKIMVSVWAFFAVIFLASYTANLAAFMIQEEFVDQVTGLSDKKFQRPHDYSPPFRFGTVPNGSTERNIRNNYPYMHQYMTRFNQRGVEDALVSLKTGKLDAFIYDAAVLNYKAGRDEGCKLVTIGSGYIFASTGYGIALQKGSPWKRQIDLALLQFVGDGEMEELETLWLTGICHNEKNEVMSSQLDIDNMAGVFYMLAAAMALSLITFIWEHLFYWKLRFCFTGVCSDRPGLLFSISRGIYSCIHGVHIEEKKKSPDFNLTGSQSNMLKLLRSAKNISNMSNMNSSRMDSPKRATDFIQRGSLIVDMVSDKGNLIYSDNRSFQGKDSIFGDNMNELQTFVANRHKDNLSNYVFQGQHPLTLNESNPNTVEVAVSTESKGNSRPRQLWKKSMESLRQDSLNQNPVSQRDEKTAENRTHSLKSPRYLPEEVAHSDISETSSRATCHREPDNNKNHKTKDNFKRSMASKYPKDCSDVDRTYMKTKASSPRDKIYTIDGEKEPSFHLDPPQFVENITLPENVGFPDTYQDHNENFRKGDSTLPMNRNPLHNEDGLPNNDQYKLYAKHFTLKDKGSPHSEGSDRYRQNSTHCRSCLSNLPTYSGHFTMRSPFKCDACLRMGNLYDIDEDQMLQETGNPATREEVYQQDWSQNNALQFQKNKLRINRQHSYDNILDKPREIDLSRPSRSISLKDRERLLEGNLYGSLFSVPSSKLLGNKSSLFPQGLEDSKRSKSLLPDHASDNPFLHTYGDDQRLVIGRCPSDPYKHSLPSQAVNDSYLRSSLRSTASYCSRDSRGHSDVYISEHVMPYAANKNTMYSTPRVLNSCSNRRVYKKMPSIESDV

With `C[C@@H]([C@H](O)c1ccc(O)cc1)N1CCC(Cc2ccccc2)CC1` [(R,S)-IFENPRODIL], the 50% inhibitory concentration (IC50) (in general, the concentration that inhibits the measured activity by half) in test [1] is 0.22 µM. Further, in the test filed under Mus musculus, the median effective dose (ED50) (in general, the dose that gives a 50% effect, or the effect in half of the subjects) was 7 mg/kg. For the same compound, in the test with Rattus, the inhibition (usually the relative decrease from the control value, in per cent) at 10 µM is 54%.

Turning to `Cc1ccc(CC2CCN(CCOc3ccc(O)cc3)CC2)cc1`, the IC50 in test [2] was above 100 µM; in test [3] it was 0.028 µM; in test [4], above 100 µM; in test [1], 1.8 µM. The ED50 in the test filed under Mus musculus was 0.7 mg/kg. The inhibition at 10 µM in the test on Rattus came to 67%.

Turning to `Cc1ccc(CC2(O)CCN(CCOc3ccc(O)cc3)CC2)cc1`, the IC50 in test [2] was above 100 µM; in test [3] it was 0.043 µM; in test [4], above 100 µM; in test [1] it was 27 µM. Moreover, the 50% effective dose (ED50) in the test filed under Mus musculus was 1.5 mg/kg. For the same compound, the inhibition at 10 µM in the test on Rattus stood at 23%.

Take `Oc1ccc(OCCN2CCC(c3ccccc3)CC2)cc1`: the IC50 in test [2] is 110 µM; in test [3], 7.7 µM; in test [4], above 100 µM.

Turning to `Oc1ccc(OCCN2CCC(Cc3ccccc3)CC2)cc1`, the IC50 is above 100 µM in test [2], 0.025 µM in test [3], above 100 µM in test [4] and 0.47 µM in test [1]. The ED50 in the test filed under Mus musculus is 2 mg/kg. The compound further showed an inhibition at 10 µM with Rattus of 46%.

For `Oc1ccc(OCCN2CCC(Cc3ccc(F)cc3)CC2)cc1`, the IC50 in test [2] is 21 µM; in test [3] it was 0.05 µM; in test [4], above 100 µM; in test [1] it was 1.6 µM. In addition, the median effective dose (ED50) in the test filed under Mus musculus is 3 mg/kg. In addition, in the test with Rattus, the inhibition at 10 µM is 53%.

With `OC(CN1CCC(Cc2ccc(F)cc2)CC1)c1ccc(Cl)cc1` (configuration not stated) [ELIPRODIL], the IC50 in test [2] amounted to 100 µM; in test [3] it was 1.4 µM; in test [4], 100 µM; in test [1] it was 3.3 µM. Further, the median effective dose (ED50) in the test filed under Mus musculus was 1 mg/kg. For the same compound, in the test on Rattus, at 10 µM the inhibition was 67%.

Regarding `c1ccc(CC2CCN(CCOc3ccccc3)CC2)cc1`, the half-inhibitory concentration (IC50) in test [2] was above 100 µM; in test [3], 0.63 µM; in test [4], above 100 µM; in test [1], 0.82 µM. Besides, the median effective dose (ED50) in the test filed under Mus musculus is 2 mg/kg. In the test with Rattus, this compound gave an inhibition at 10 µM of 65%.
